Data set [1] can be described thus: Tmax in Sprague-Dawley rat at 50 mg/kg, po. The class given is ADME, organism-based. Also noted: dose 50 mg/kg, route oral. The note with it: in vivo. Summed up: (§1)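 Single dose given orally (10 or 50 mg/kg) or intravenously (10 mg/kg). Serial 300 µL blood samples were taken from the retrobulbar vein. Plasma was quantified by LC-MS. Parameters came from mean plasma concentration by non-compartmental analysis. F is absolute oral bioavailability, assuming linear pharmacokinetics.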

Data set [2] in a line: Oral bioavailability in Sprague-Dawley rat at 10 mg/kg. The class given is ADME, organism-based. The conditions noted are these: in vivo. In a few lines: as §1
A short description of data set [3]: Cmax in Sprague-Dawley rat at 50 mg/kg, po. The class given is ADME, organism-based. The arrangement: dose 50 mg/kg, route oral. The conditions noted are these: in vivo. In a few lines:
as §1

The nature of data set [4]: Elimination half life in Sprague-Dawley rat at 10 mg/kg, iv. The class given is ADME, organism-based. The arrangement: dose 10 mg/kg, route intravenous. The conditions noted are these: in vivo, read-out: beta t1/2 (converted). In a few lines:
as §1

Data set [5] concerns Staphylococcus aureus. The data set can be described thus: Antimicrobial activity against Staphylococcus aureus ATCC 29213 after 16 to 18 hrs by agar dilution method. The class given is functional. A general note: In agar dilution the substance is mixed into plates at graded concentrations.
In data set [6] the test system is Rattus norvegicus. The data set is described as follows: (§2) AUC (0 to infinity) in Sprague-Dawley rat at 50 mg/kg, po. The class given is ADME, organism-based, Plasma. Also noted: time infinity, dose 50 mg/kg, route oral. The conditions noted are these: in vivo. Summed up:
as §1

Data set [7] in a line: Clearance in Sprague-Dawley rat at 10 mg/kg, iv. The conditions noted are these: in vivo. The arrangement: dose 10 mg/kg, route intravenous. The class given is ADME, organism-based. In a few lines:
as §1

Data set [8] deals with Staphylococcus aureus. The data set is described as follows: Antimicrobial activity against methicillin-susceptible Staphylococcus aureus after 16 to 18 hrs by agar dilution method. The class given is functional.
Data set [9] can be described thus: AUC (0 to infinity) in Sprague-Dawley rat at 10 mg/kg, iv. The class given is ADME, organism-based. Also noted: time infinity, dose 10 mg/kg, route intravenous. The conditions noted are these: plasma. In a few lines: as §1
In a further data set the test system is Enterococcus faecalis. The data set can be described thus: Antimicrobial activity against Enterococcus faecalis after 16 to 18 hrs by agar dilution method. The class given is functional.
The nature of data set [10]: Elimination half life in Sprague-Dawley rat at 10 mg/kg, po. The class given is ADME, organism-based. Also noted: dose 10 mg/kg, route oral. The conditions noted are these: in vivo, read-out: beta t1/2 (converted). Summed up:
as §1

Data set [11] deals with Staphylococcus aureus. The data set is described as follows: Antimicrobial activity against methicillin-resistant Staphylococcus aureus after 16 to 18 hrs by agar dilution method. The class given is functional.
Data set [12] is described as follows: Elimination half life in Sprague-Dawley rat at 50 mg/kg, po. The class given is ADME, organism-based. The arrangement: dose 50 mg/kg, route oral. The note with it: in vivo, read-out: beta t1/2 (converted). In a few lines: as §1
The subject of a further data set is Streptococcus pneumoniae. The data set is described as follows: Antimicrobial activity against sStreptococcus pneumoniae after 16 to 18 hrs by agar dilution method. The class given is functional.
Data set [13] concerns Rattus norvegicus. The data set is described as follows: (§3) AUC (0 to infinity) in Sprague-Dawley rat at 10 mg/kg, po. The class given is ADME, organism-based, Plasma. The conditions noted are these: in vivo. Also noted: time infinity, dose 10 mg/kg, route oral. Summed up: as §1
A short description of data set [14]: Tmax in Sprague-Dawley rat at 10 mg/kg, po. The class given is ADME, organism-based. The arrangement: dose 10 mg/kg, route oral. The note with it: in vivo. Summed up:
as §1

Data set [15] can be described thus: Cmax in Sprague-Dawley rat at 10 mg/kg, po. The arrangement: dose 10 mg/kg, route oral. The note with it: in vivo. The class given is ADME, organism-based. In a few lines: as §1
Data set [16] deals with Staphylococcus aureus. The data set is described as follows: Antimicrobial activity against methicillin-resistant Staphylococcus aureus 05-2 infected in sc dosed KunMing SPF mouse. The class given is functional.
Data set [17] concerns Staphylococcus aureus. The data set is described as follows: Antimicrobial activity against methicillin-resistant Staphylococcus aureus 05-2 infected in iv dosed KunMing SPF mouse. The class given is functional. In a few lines:
(§4)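 Mice given a lethal systemic infection by intraperitoneal injection of the MLD inoculum of MRSA 05-2. Compound dosed orally or by i.v. injection in 0.9% NaCl immediately and 4 h post-infection. ED50 (dose curing 50% of infected mice) calculated by the Bliss method on day 7 post-infection, with 95% confidence ranges.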

A short description of data set [18]: Clearance in Sprague-Dawley rat at 50 mg/kg, po. The class given is ADME, organism-based. Also noted: dose 50 mg/kg, route oral. The note with it: in vivo. Summed up:
as §1

A short description of data set [19]: as §2. Also noted: time infinity, dose 50 mg/kg, route oral. The class given is ADME, organism-based, Plasma. The note with it: Sprague-Dawley, plasma. Summed up:
as §1

Data set [20] in a line: Clearance in Sprague-Dawley rat at 10 mg/kg, po. The class given is ADME, organism-based. Also noted: dose 10 mg/kg, route oral. The note with it: in vivo. Summed up:
as §1

The subject of data set [21] is Staphylococcus aureus. The data set is described as follows: Antimicrobial activity against methicillin-resistant Staphylococcus aureus 05-2 infected in po dosed KunMing SPF mouse. The class given is functional. Summed up: as §4
Data set [22] is described as follows: as §3. The class given is ADME, organism-based, Plasma. The arrangement: time infinity, dose 10 mg/kg, route oral. The conditions noted are these: Sprague-Dawley, plasma. Summed up:
as §1

Values after ≈ are worked out from the molar mass of the structure shown.

From ChEMBL document CHEMBL1151774, “Synthesis and biological evaluation of new N-linked 5-triazolylmethyl oxazolidinones” (Eur J Med Chem, 2008) come the findings set out here.

One may read the Tmax as the time from dosing to the highest level. The Cmax is the highest concentration seen after dosing. As usually defined, the MIC is the smallest concentration in the dilution series that meets the test's criterion for growth inhibition. The AUC is the area under the concentration-time curve, a measure of exposure. Low values mean less exposure, high ones more exposure. A word on the clearance: it is the rate of elimination divided by the concentration. Read a high clearance as a high capacity for elimination. As a reminder, the AUC(0-inf) is total exposure, with the tail of the curve extrapolated. The low end stands for low exposure, the high end for high exposure. For the compound `O=C1O[C@@H](Cn2ccnn2)CN1c1ccc(N2CCN(Cc3ccc([N+](=O)[O-])o3)CC2)c(F)c1`, the Tmax in data set [1] is 0.5 h; in data set [14] it was 0.25 h. In addition, the bioavailability in [2] was 103%. In addition, the results for the highest concentration (Cmax) in data set [3] and in [15] were 16900 ng/mL and 5440 ng/mL, respectively. The half-life in data set [4] is 1.18 h; in [10] it was 1.51 h; in data set [12] it was 1.66 h. In addition, the MIC against Staphylococcus aureus [5] came out at 0.06 µg/mL (≈ 0.127 µM); in the data set with Staphylococcus aureus [8], 0.06 µg/mL (≈ 0.127 µM); in the data set on Enterococcus faecalis it was 0.25 µg/mL (≈ 0.53 µM); with Staphylococcus aureus [11] it was 0.06 µg/mL (≈ 0.127 µM); with Streptococcus pneumoniae, 0.03 µg/mL (≈ 0.0636 µM). The AUC in the data set with Rattus norvegicus [6] was 139000 ng·h/mL; in the data set with Rattus norvegicus [13] it was 19400 ng·h/mL. The compound further gave a clearance in data set [7] of 16.2 mL/min/kg. The same compound gave an AUC(0-inf) in [9] of 18900 ng·h/mL.

For orientation: ED50 means the midpoint of the dose-response relation. Read a high ED50 as a need for a large dose. With `CN[C@H](CC(C)C)C(=O)N[C@H]1C(=O)N[C@@H](CC(N)=O)C(=O)N[C@H]2C(=O)N[C@H]3C(=O)N[C@H](C(=O)N[C@H](C(=O)O)c4cc(O)cc(O)c4-c4cc3ccc4O)[C@H](O)c3ccc(c(Cl)c3)Oc3cc2cc(c3O[C@@H]2O[C@H](CO)[C@@H](O)[C@H](O)[C@H]2O[C@H]2C[C@](C)(N)[C@H](O)[C@H](C)O2)Oc2ccc(cc2Cl)[C@H]1O` [VANCOMYCIN], the minimal inhibitory concentration (MIC) in the data set with Staphylococcus aureus [5] was determined as 0.125 µg/mL (≈ 0.0863 µM); with Staphylococcus aureus [8], 0.125 µg/mL (≈ 0.0863 µM); in the data set with Enterococcus faecalis, 1 µg/mL (≈ 0.69 µM); against Streptococcus pneumoniae, 1 µg/mL (≈ 0.69 µM). In addition, the 50% effective dose (ED50) in the data set on Staphylococcus aureus [16] stood at 6 mg/kg; in the data set on Staphylococcus aureus [17], 6.54 mg/kg.

The CL/F is clearance divided by bioavailability, as obtained after extravascular dosing. For `O=C1O[C@@H](Cn2ccnn2)CN1c1ccc(N2CCN(Cc3ccoc3)CC2)c(F)c1`, the Tmax in data set [1] came out at 1.9 h; in data set [14], 0.88 h. Further, the apparent clearance CL/F in data set [18] is 8.86 mL/min/kg; in [20], 10.5 mL/min/kg. For the same compound, in data set [2], the bioavailability stood at 62.7%. Further, the Cmax in [3] is 10700 ng/mL; in [15] it was 3040 ng/mL. Moreover, the half-life is 2.95 h in data set [4], 2.76 h in data set [10] and 8.6 h in [12]. Also, the MIC against Staphylococcus aureus [5] stood at 0.008 µg/mL (≈ 0.0188 µM); in the data set on Staphylococcus aureus [8], 0.008 µg/mL (≈ 0.0188 µM); in the data set on Enterococcus faecalis, 0.5 µg/mL (≈ 1.17 µM); with Staphylococcus aureus [11], 0.03 µg/mL (≈ 0.0703 µM); against Streptococcus pneumoniae, 0.03 µg/mL (≈ 0.0703 µM). In addition, the AUC(0-inf) in data set [19] came to 85800 ng·h/mL; in data set [9] it was 26200 ng·h/mL; in data set [22], 16400 ng·h/mL. Further, in data set [7], the clearance amounted to 6.98 mL/min/kg. Moreover, the ED50 with Staphylococcus aureus [17] amounted to 6.99 mg/kg; with Staphylococcus aureus [21], 7.47 mg/kg.
